Source: PubChem BioAssay (Sanford-Burnham Center for Chemical Genomics)
STEP block – STEP phosphatase inhibitors, primary screen, biochemical, fluorescence intensity, uHTS; 360,000 compounds, 0.25% hits; Tyrosine-protein phosphatase non-receptor type 5 (Homo sapiens), P54829; inhibition, % at 20 µM; AID 588621, 2011; recombinant STEP, OMFP fluorogenic substrate;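 active = inhibition at 20 µM, scaled per plate between control wells, above about 37%, limit read from the data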;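 note: 0% = DMSO with enzyme and substrate and 100% = substrate only without enzyme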
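System: isolated STEP enzyme; schedule: 20 min enzyme reaction at room temperature, protected from light; medium: Bis-Tris buffer pH 6.0, 2.5 mM DTT, 0.005% Tween 20; signal: fluorescence, 480/540 nm; dosing: single compound dose of 20 µM, 1% DMSO final; also added: OMFP substrate, 25 µM final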
SUMO1-SIM PPI – modulators of SUMO1 protein-protein interactions, primary screen, biochemical, uHTS; SUMO1 binding to a labelled peptide, TR-FRET, 1 h; inhibition, % at 20 µM; 360,000 compounds, 0.33% hits; in the data active = inhibition above about 37%
Scp1 inh – Scp-1 phosphatase inhibitors, primary screen, biochemical, colorimetric, uHTS | Recombinant Scp1, phosphopeptide, malachite green phosphate absorbance | Carboxy-terminal domain RNA polymerase II polypeptide A small phosphatase 1 (Homo … | inhibition, % at 20 µM | 340,000 compounds, 0.88% hits;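 active = inhibition above about 50% at 20 µM, limit read from the data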;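 note: plate controls were DMSO wells with enzyme for no effect and wells lacking enzyme for full effect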
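System: truncated SCP-1 phosphatase (76-261aa); medium: Tris acetate buffer pH 5.5 with MgCl2 and Tween-20; incubation: 45 min room-temperature reaction, 5 min colour, 30 min stabiliser; compound: single 20 µM dose, 1% DMSO; reagent: Phosphorylated 17-residue peptide substrate; read-out: % inhibition at 20 µM; technique: colorimetric free-phosphate detection, absorbance 630 nm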
LMPTP inh – LMPTP phosphatase inhibitors, primary screen, biochemical, fluorescence intensity, uHTS | AID 651560, 2012 | recombinant LMPTP-A, OMFP fluorogenic substrate | inhibition, % at 20 µM | Low molecular weight phosphotyrosine protein phosphatase (Homo sapiens), P24666 | 360,000 compounds, 0.22% hits;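 active = compounds that cut the enzyme signal by at least half of the control window in the single-dose screen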;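 note: plate controls were DMSO wells with enzyme plus substrate for no effect and substrate without enzyme for full effect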
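Test system: LMPTP-A, protein tyrosine phosphatase of low molecular weight; Input: 0.625 nM enzyme; Incubation: 50 min dark incubation at room temperature; Signal: endpoint fluorescence intensity from OMFP dephosphorylation; Read-out basis: % inhibition versus control wells.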
DNMT1 block – human DNMT1 methyltransferase inhibitors, primary screen, biochemical, molecular beacon, fluorescence, HinP1I cleavage, uHTS; AID 588458, 2011; inhibition (reported as % activation of signal), % at 10 µM; 360,000 compounds, 0.83% hits; DNA (cytosine-5)-methyltransferase 1 (Homo sapiens), P26358; in the data active = inhibition above about 50%
NadD block – inhibitors of S. aureus NadD, primary screen, biochemical, colorimetric, uHTS | purified NadD enzyme, colorimetric absorbance read-out | inhibition, % at 20 µM | 360,000 compounds, 0.78% hits | AID 602399, 2012; in the data active = inhibition above about 26%
The depositor's hits bear a star; . = no result shown. Most compounds without a hit are left out; they make up all but 2.3% or so of the library.

SMILES	STEP block	SUMO1-SIM PPI	Scp1 inh	LMPTP inh	DNMT1 block	NadD block
O=C(CNc1ccc(Cl)c(C(F)(F)F)c1)N1CCN(S(=O)(=O)c2ccccc2)CC1	2	0	69*	2	-1	20
COc1ccc(C(=O)N/N=C(\C)c2ccc3c(c2)C2C=CCC2C(c2ccccc2)N3)cc1 (centres undefined)	3	-1	3	2	-51	52*
Cc1ccc(S(=O)(=O)NC(=O)c2cccc(Br)c2)cc1	1	0	-7	0	3	-10
CCOC(=O)C[C@@H]1OC[C@H](C(C)C)N1S(=O)(=O)c1ccc(C)cc1	.	6	.	-1	.	.
Cc1ccnc(NC(=O)c2ccc(S(=O)(=O)N3CCCCCC3)cc2)c1	1	7	0	0	-1	1
COC(=O)c1c(C)oc2ccc(N(C(=O)Oc3ccccc3)S(=O)(=O)c3ccc(Cl)c([N+](=O)[O-])c3)cc12	-1	5	10	1	32	31*
CC(C)(C)c1cc(NC(=O)C2(C)CCN2C(=O)c2ccccc2CCc2ccccc2)no1 (centres undefined)	3	0	.	3	-8	-1
COc1ccc(C(=O)/C(C#N)=N/Nc2ccc([N+](=O)[O-])cc2)cc1	96*	-61	66*	73*	-2	-3
CCn1cc(C(=O)O)c(=O)c2cc(F)c(N3CCN(C(=S)NC(=O)c4ccc(OC)cc4)CC3)cc21	7	6	-9	67*	1	15
O=C(O)c1ccc(N/N=C/c2ccc(OC(=O)c3cccc(Cl)c3)cc2)cc1	1	61*	40	10	7	26
Cc1ccc(CN(C(=O)c2ccccc2[N+](=O)[O-])C2CCS(=O)(=O)C2)o1 (centres undefined)	-2	-20	1	-1	0	-5
N#Cc1ccc(NC(=O)Nc2cccc(C#N)c2)cc1	-3	4	-11	1	0	-7
O=C(NCCN1CCC(n2c(=O)[nH]c3ccccc32)CC1)c1ccc(Cl)c(Cl)c1	.	-1	.	3	.	-6
COc1ccc(-c2csc(NC(=S)NC(=O)c3ccc(S(=O)(=O)N(C)C)cc3)n2)cc1OC	1	0	-8	1	-15	2
COc1cccc(-c2csc3nnc(SCC(=O)c4ccc(NC(C)=O)cc4)n23)c1	3	43*	-2	0	0	3
O=C(C[C@H]1C[C@H](C(=O)N2CCCCC2)[C@@]2(CCc3ccccc3)c3[nH]c4cc(-c5ccco5)ccc4c3CCN2C1=O)NCc1ccco1	1	-1	-7	1	-11	51*
C#CCN(C[C@H]1[C@H](OC(=O)Nc2c(C)noc2C)[C@H](OC(=O)Nc2c(C)noc2C)C[C@H]2C(=O)N(c3ccccc3)C(=O)[C@@H]12)S(=O)(=O)c1ccc(C)cc1	-2	3	.	0	-2	4
Cc1ccc(/C=C2/SC(=S)N(CCCC(=O)Nc3cc([N+](=O)[O-])ccc3O)C2=O)cc1	0	-6	-2	-1	12	51*
Cc1ccc(S(=O)(=O)N2CC3(O)CN(C(=O)OC(C)C)N(C(=O)OC(C)C)CC3(OC(=O)NCc3ccccc3)C2)cc1 (centres undefined)	-1	-2	.	1	-1	-1
Cc1nc2cc(-c3ccsc3-n3c(C)ccc3C)[nH]n2c(=O)c1Cl	-2	41*	25	50	44	16
COc1ccc(CN(C)C(=O)c2ccc3c(=O)n4c(nc3c2)CCC4)c(OC)c1	0	-62	-6	-11	-8	5
Cc1csc(NC(=O)CSc2nc(=O)n(CCN(C)C)c3c2CCCC3)n1	-1	7	-1	0	0	-3
CC(=O)Nc1ccc(C(=O)Nc2cccc(-c3cnc4ccccc4n3)c2)cc1	15	49*	21	40	34	1
O=C(NCc1ccco1)c1ccc(S(=O)(=O)N2CCOCC2)cc1	12	7	33	5	76*	3
CN(CC(=O)Nc1ccccc1Cl)C(=O)c1cccc(S(=O)(=O)N2CCN(Cc3ccccc3)CC2)c1	-1	6	-2	1	2	1
SMILES	STEP block	SUMO1-SIM PPI	Scp1 inh	LMPTP inh	DNMT1 block	NadD block
NC(=S)NN=C1c2cc(OCCN3CCOCC3)ccc2-c2ccc(OCCN3CCOCC3)cc21	-1	-36	3	9	-5	-6
Cc1ccc(C(=O)NCC(=O)OCc2cccc(Br)c2)cc1	1	3	-5	1	1	-5
CC(C)[C@@H](C(=O)N[C@@H](C(=O)O)c1ccccc1)N1C(=O)N2CCc3c([nH]c4ccccc34)[C@@]2(C)C1=O	0	7	1	0	-7	0
COc1ccc(CCNC(=O)c2cc3cc(Cl)ccc3nc2N)cc1OC	.	-2	.	-1	.	0
Cc1ccc(C(=O)c2ccccc2C(=O)OCC(=O)NC(=O)NC(C)(C)C)cc1	1	45*	0	-1	2	1
CC(C)(C)c1cc(C(=O)O)n(Cc2ccc(Cl)cc2Cl)n1	1	49*	-13	0	3	-3
Cc1csc2ncc(C(=O)NCCc3ccccc3)c(=O)n12	-1	-1	-6	-1	0	7
Cc1ccc(NC(=O)CN2C(=O)S/C(=C\c3ccc(-c4cccc(C(=O)O)c4C)o3)C2=O)cc1C	68*	11	92*	82*	53*	35*
O=C(NC1CCCCC1)C(c1ccc(-c2ccccc2)cc1)n1c(=O)c(-c2ccco2)nc2ccccc21 (centres undefined)	.	11	.	7	.	.
Cn1nc(C(F)(F)F)c(C(=O)Nc2ccc(Cl)cc2)c1Cl	-5	41*	3	-1	3	0
Cc1cc(=O)oc2c1c(C)nn2-c1nn[nH]n1	-1	3	68*	-3	1	7
COc1ccc(-c2cc(C(=O)Nc3cc(Br)ccc3O)no2)cc1	29	-1	-15	69*	57*	2
C=C1CCC2[C@](C)(CO)[C@H](O)CC[C@@]2(C)[C@@H]1C/C=C1\C(=O)OC[C@H]1O (some centres undefined)	-2	5	-1	0	5	-3
S=c1[nH]nc(-c2cc(-c3ccccc3)n[nH]2)n1/N=C/c1cccc(Cl)c1	9	88*	4	10	5	24
O=C(O)C1Nc2c(O)cccc2C2C=CCC12 (centres undefined)	16	26	71*	74*	103*	40*
Cc1cccc2c1cnn2C(=O)CCC(=O)NCC(C)c1ccccc1 (centres undefined)	2	-2	-15	-1	4	3
Cc1cccc(C(=O)OCC(=O)c2ccc3c(c2)NC(=O)CO3)c1	-1	-9	-13	0	-13	0
